From PubChem BioAssay
Rows were chosen to be rich in hits. Some 2.1% of all compounds tested hit in one or more screens of this group.
m-calpain inh: blocks pig calpain II enzyme activity. purified calpain II, fluorogenic peptide substrate, 30 min. inhibition, % at 16 µM. hit rate 0.37% among 220,000. AID 1236;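 active means inhibition above about 50%, limit read from the data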
FAS TE block: blocks the thioesterase domain of human fatty acid synthase. inhibition, % at 15 µM. recombinant FAS-TE, OMFH fluorogenic substrate, fluorescence endpoint. hit rate 0.67% among 360,000;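 active means compounds whose normalised, plate-corrected inhibition of enzyme fluorescence in the single-dose primary screen is 50% or more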
Runt-SMMHC FRET: inhibitors of human RUNX1 Runt domain binding to CBFb-SMMHC | Cerulean-Runt/Venus-CBFb-SMMHC FRET ratio 530/480, 1 h | inhibition, % at 20 µM | hit rate 0.74% among 220,000;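 active means mean inhibition across duplicate retests at 20 µM reaching about 50%, limit read from the data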;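 further: inhibitors lower the FRET ratio by blocking Runt binding to CBFb-SMMHC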
Target sequence (Q01196 whole entry, looked up, the tested form may be a part): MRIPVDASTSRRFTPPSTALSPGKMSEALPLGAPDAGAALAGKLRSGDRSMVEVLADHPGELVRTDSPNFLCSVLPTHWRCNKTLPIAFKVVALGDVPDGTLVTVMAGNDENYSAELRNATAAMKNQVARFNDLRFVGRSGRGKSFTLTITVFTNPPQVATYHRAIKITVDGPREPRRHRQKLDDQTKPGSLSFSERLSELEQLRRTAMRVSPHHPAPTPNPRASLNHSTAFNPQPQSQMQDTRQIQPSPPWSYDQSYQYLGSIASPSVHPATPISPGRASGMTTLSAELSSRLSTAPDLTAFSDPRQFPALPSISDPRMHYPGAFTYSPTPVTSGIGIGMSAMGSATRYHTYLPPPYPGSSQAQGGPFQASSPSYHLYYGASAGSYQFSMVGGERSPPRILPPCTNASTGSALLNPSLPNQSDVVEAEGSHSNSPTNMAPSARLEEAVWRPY
Target sequence (Q13951 whole entry, looked up, the tested form may be a part): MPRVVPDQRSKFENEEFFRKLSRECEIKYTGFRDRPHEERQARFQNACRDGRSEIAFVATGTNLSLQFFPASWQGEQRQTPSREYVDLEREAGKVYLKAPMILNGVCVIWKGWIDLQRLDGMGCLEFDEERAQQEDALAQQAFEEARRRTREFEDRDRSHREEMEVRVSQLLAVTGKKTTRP
RanGTP-Imp inh: inhibitors of RanGTP-importin-beta interaction, primary screen, biochemical, FRET, CFP-Ran, YFP-importin-beta, homogeneous. cell-free CFP-Ran/YFP-importin-beta FRET ratio. inhibition, % (test concentration not listed). hit rate 1.1% among 300,000. AID 2216;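 active means more than half of the replicate wells show a fall in the fluorescence ratio signal beyond about 16%, limit read from the data, passing the limit was not always enough; inconclusive means exactly half of the replicate wells pass the set limit; inactive means fewer than half of replicates pass the limit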
Runt-CBFb FRET: Runt domain-CBFb interaction inhibition | Cerulean-Runt/Venus-CBFb FRET ratio 530/480, 1 h | AID 1496 | inhibition, % at 20 µM | hit rate 0.46% among 220,000 | Q01196+Q13951;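 active means inhibition over about 50% at 20 µM in the single-dose screen, limit read from the data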
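Schedule: protein complex preformed 1 h, compound exposure 1 h, room temperature, dark; test system: Cerulean-labeled Runt domain protein; amount: 100 nM per protein; buffer or medium: Tris 50 mM pH 7.5, KCl, K2SO4, 0.01% BSA; read-out: loss of energy transfer signal; detection: FRET fluorescence; controls: 5 µM unlabeled CBFb as full-inhibition high control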
A number is an active result; n = inactive; u = inconclusive; x = not tested or not shown.

SMILES | m-calpain inh | FAS TE block | Runt-SMMHC FRET | RanGTP-Imp inh | Runt-CBFb FRET
CN(CC(=O)Nc1ccccc1Cl)C(=O)COC(=O)CN1C(=O)NC2(CCCC2)C1=O | x | n | x | n | x
COc1ccc(CCNS(=O)(=O)CCNC(=O)c2ccc3c(c2)OCO3)cc1 | x | n | x | n | x
CCn1c(=O)cc(N2CCN(Cc3ccccc3)CC2)[nH]c1=O | x | n | x | u | x
O=C(CN1C(=O)NC2(CCCCC2)C1=O)Oc1ccc2c(C(F)(F)F)cc(=O)oc2c1 | x | n | x | 32.7 | x
CCn1cnc2c1c(=O)n(CC(=O)N1CCc3ccccc31)c(=O)n2Cc1ccccc1 | n | n | n | n | n
CCCCCn1c(NC(=O)c2ccco2)c(S(=O)(=O)c2ccc(C)cc2)c2nc3ccccc3nc21 | n | n | 147 | 80 | n
COc1cc(C=O)ccc1OCC(=O)Nc1ccc2c(c1)OCO2 | x | n | x | n | x
CCN(CC)c1ccc2cc(C=O)c(=O)oc2c1 | n | n | 60 | 126 | n
CCC1CCCCN1C(=O)c1ccc(OC2CCN(C(=O)C3CC3)CC2)cc1 (centres undefined) | 57.3 | n | n | n | n
Cc1ccc(S(=O)(=O)Nc2nc3ccccc3nc2Nc2cccc(S(=O)(=O)N3CCCC3)c2)cc1 | n | n | 90 | 30 | n
N=c1oc2cc(O)ccc2cc1C(=O)Nc1ccc(F)cc1 | x | n | x | 171 | x
COc1ccc(C2C3=C(CCCC3=O)N(CC(=O)O)C3=C2C(=O)CCC3)cc1Cl | x | n | x | 112 | x
COc1cc(OC)cc(C(=O)NNC(=O)c2nn(C)c(=O)c3ccccc23)c1 | x | n | x | x | x
C=CCn1c(SCC(=O)NCc2ccco2)nc2sc3c(c2c1=O)CCCC3 | n | n | n | n | n
COc1ccc(N2CCN(C(=O)COC(=O)CCc3ccccc3)CC2)cc1 | x | n | x | x | x
O=C(NNC(=O)c1cccnc1)NC1CCCCC1 | n | n | n | n | n
CC(=O)c1ccc(N2CCN(S(=O)(=O)c3ccc4c(c3)CC(C)N4C(=O)C3CC3)CC2)cc1 (centres undefined) | x | n | x | n | x
N#CC1=C(N)SC(N)=C(C#N)C1c1ccoc1 | n | x | n | 40 | n
CCOc1ccc(NC(=O)/C(C#N)=C\c2ccc(N3CCCC3)c(C)c2)cc1 | x | n | x | x | x
CCOC(=O)[C@@H]1[C@H]2COc3ccccc3[C@H]2N2C(=O)N(c3cccc(Cl)c3)C(=O)[C@]12C | x | n | x | x | x
O=C(O)CN1C(=O)/C(=C\c2ccccc2OCc2ccc(Cl)cc2Cl)SC1=S | x | n | x | n | x
CCC(C)/C=C/C1=CC2=C(Cl)C(=O)C3(C)OC(=O)C(C(=O)C(C)C(C)O)C3C2=CO1 (centres undefined) | n | n | 85.4 | 87.8 | n
O=C(NCc1ccc(F)cc1)c1cc2n(n1)C(C(F)(F)F)CC(C1CC1)N2 (centres undefined) | 66 | n | n | n | n
CCOc1ccc(S(=O)(=O)N2CCN(C)CC2)c(C)c1C | n | n | n | n | n
CC(C)N1CCc2c(sc(NC(=O)CCS(=O)(=O)c3ccccc3)c2C(N)=O)C1 | x | n | x | 153 | x
SMILES | m-calpain inh | FAS TE block | Runt-SMMHC FRET | RanGTP-Imp inh | Runt-CBFb FRET
CCOc1ccc(C(=O)NC(=S)N(Cc2ccccc2)Cc2ccccc2)cc1 | n | n | n | n | n
CCOC(=O)/C(C#N)=C/c1c(N2CCN(C)CC2)nc2c(C)cccn2c1=O | x | n | x | n | x
C#CCn1c(=NC(=O)c2ccc(S(=O)(=O)N3CCCc4ccccc43)cc2)sc2cc(S(N)(=O)=O)ccc21 | n | n | n | u | n
O=C(Nn1c(O)c(C=C2N=c3ccccc3=N2)sc1=S)c1ccc(Cl)cc1 | n | n | n | 33 | n
COc1cc(/C=C(/Sc2nnc(-c3ccc(F)cc3)o2)C(=O)O)ccc1OC(F)F | n | n | n | n | n
O=c1oc2c3c4c(cc2s1)CCCN4CCC3 | n | n | n | n | n
c1cc(-c2nnc(-c3ccncc3)o2)ccn1 | n | n | n | n | n
Cc1ccc(S(=O)(=O)N2CCCCC2)cc1NC(=O)COC(=O)c1ccc2c(c1)OCO2 | 56 | n | n | n | n
Cc1cc(C)cc(NC(=O)C2CCN(S(=O)(=O)c3ccc4[nH]c(=O)ccc4c3)CC2)c1 | x | n | x | n | x
CN1CCc2c(sc3nc(NCCO)n(-c4cccc(Cl)c4)c(=O)c23)C1 | x | n | x | 92.2 | x
C=CCN1C(=O)N(c2ccc(F)cc2)C(=O)C1CC(=O)Nc1ccc(Cl)cc1 (centres undefined) | n | n | n | n | n
Clc1cccc(/C=N/Nc2nnc(Cl)c3ccccc23)c1 | n | n | n | 34.2 | n
Cc1cc([N+](=O)[O-])nn1CCCC(=O)Nc1cc(Oc2ccccc2)cc([N+](=O)[O-])c1 | 56.2 | n | n | n | n
CC[C@]12c3[nH]c4ccc(OC)cc4c3CCN1C(=O)C(CC(=O)NCCCOC)C[C@@H]2C(=O)N1CCN(C(=O)c2ccco2)CC1 (some centres undefined) | x | n | x | x | x
Cc1coc2c(C)c3oc(=O)c(CCC(=O)NCc4ccccn4)c(C)c3cc12 | x | n | x | n | x
Oc1c(C=NCc2ccncc2)sc2ccccc12 | n | x | 65.9 | n | n
COc1ccc(C(=O)OC2C(OC)OCC(O)C2O)cc1 (centres undefined) | x | n | x | x | x
CC(C)N1CCc2c(sc(NC(=O)CN3C(=O)c4ccccc4C3=O)c2C(N)=O)C1 | n | n | 129 | 142 | 98
Nc1ccc(-c2nnnn2-c2ccc(N)cc2)cc1 | x | n | x | n | x
Cc1sc2ncn(CC(=O)NCCCC(=O)N3CCN(c4ccccc4)CC3)c(=O)c2c1C | n | n | n | n | 54.8
Clc1ccc(-c2nnnn2-c2ccc(Cl)c(Cl)c2)cc1Cl | 55 | n | n | n | n
Cn1c2ccccc2c(=O)c2ccc(-c3ccc4c(c3)OCO4)cc21 | x | n | x | 49 | x
COC(=O)c1ccccc1NC(=O)N1CCN(c2ccc(F)cc2)CC1 | 51.3 | n | n | n | n
CCOC(=O)c1cnc(SC2CC(=O)N(c3ccccc3)C2=O)nc1N (centres undefined) | n | n | n | n | n
CC(C)(C)OC(=O)NCCC(=O)Oc1ccc2ccc(=O)oc2c1 | n | n | 67.9 | n | n
SMILES | m-calpain inh | FAS TE block | Runt-SMMHC FRET | RanGTP-Imp inh | Runt-CBFb FRET
O=c1cc(Nc2cccc(Br)c2)[nH]c(=O)[nH]1 | n | n | n | n | n
CCOC(=O)C1C(c2ccc(OC)cc2)N(C)OC1(O)C(F)(F)F (centres undefined) | n | n | n | 21.7 | n
O=C(NCC1CC1)C1Cc2c(-c3ccccc3Oc3ccccc3)ccnc2O1 (centres undefined) | x | n | x | x | x
Cc1cc(C)c2c(n1)SCC(=O)N2CC(=O)Nc1ccc(Br)c(C)c1 | x | n | x | n | x
CCc1c(C)c(C#N)c2nc3ccccc3n2c1NCc1ccco1 | n | n | 72 | u | n
CC(=O)c1cccc(-c2ccc3c(=O)[nH]c(Nc4ccccc4)cc3c2)c1 | x | n | x | 21.6 | x
C/C(=N\Nc1nc(-c2cc(C)ccc2C)cs1)c1cc2c(ccc3ccccc32)oc1=O | n | n | x | 64 | 64
COc1ccccc1/C=C/CN1CCC(n2nccc2NC(=O)CCc2ccccc2)CC1 | x | n | x | n | x
Cc1ccc2cc(CCNC(=O)c3cc4ccccc4o3)c(=O)[nH]c2c1C | 54 | n | n | n | n
